16 compounds from ChEMBL document CHEMBL1828605, “Synthesis, antiviral activity, cytotoxicity and cellular pharmacology of l-3'-azido-2',3'-dideoxypurine nucleosides” (Eur J Med Chem, 2011) can be followed below.

Series [1] relates to Hepatitis B virus. Nature of the series: Antiviral activity against Hepatitis B virus infected in human HepAD38 assessed as reduction of viral DNA level on day 7 by quantitative-PCR assay analysis. The class given is functional, organism-based.
Series [2] concerns Human immunodeficiency virus 1. Nature of the series: Antiviral activity against HIV1 LAV1 infected in phytohemagglutininin-stimulated human PBMC assessed as RT level after 6 days by microdilution plate assay. It counts as functional, organism-based. For orientation: In broth dilution the organism is exposed to a series of concentrations in liquid medium.
The test system of series [3] is PBMC. Nature of the series: Drug metabolism in human phytohemagglutininin-stimulated human PBMC assessed as 30-azido-20,30-dideoxy-b-L-adenosine monophosphate level per 10^6 cells at 50 uM after 4 hrs by LC-MS/MS analysis. It counts as ADME, cell-based. The method in brief:
(§1)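 PHA-activated human PBM cells incubated with nucleoside at 50 μM for 4 h at 37 °C, then PBS-washed. Intracellular nucleoside and nucleotide metabolites were extracted with 60% ice-cold methanol, dried, redissolved in HPLC mobile phase, and quantified by LC-MS/MS.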

Series [4] in a line: Cytotoxicity against human HepAD38 cells. It counts as cell-based.
Series [5] deals with PBMC. Briefly: Drug metabolism in human phytohemagglutininin-stimulated human PBMC assessed as 30-azido-20,30-dideoxy-b-L-adenosine diphosphate level per 10^6 cells at 50 uM after 4 hrs by LC-MS/MS analysis. It counts as ADME, cell-based. The essentials: as §1
In series [6] the test system is PBMC. Briefly: Drug metabolism in human phytohemagglutininin-stimulated human PBMC assessed as 30-azido-20,30-dideoxy-b-L-adenosine level per 10^6 cells at 50 uM after 4 hrs by LC-MS/MS analysis. The class given is ADME, cell-based. The method in brief:
as §1

The subject of series [7] is Vero. Briefly: Cytotoxicity against african green monkey Vero cells after 3 days by hemocytometry. It counts as cell-based. The settings on record: Chlorocebus sabaeus, 72 h.
The subject of series [8] is CCRF-CEM. Nature of the series: Cytotoxicity against human CEM cells after 6 days by trypan blue exclusion assay. It counts as cell-based. The settings on record: 144 h.
Series [9] concerns PBMC. Briefly: Cytotoxicity against phytohemagglutininin-stimulated human PBMC after 6 days by trypan blue exclusion assay. It counts as cell-based. The settings on record: 144 h.
Series [10] has as its system PBMC. Nature of the series: Drug metabolism in human phytohemagglutininin-stimulated human PBMC assessed as 30-azido-20,30-dideoxy-b-L-adenosine triphosphate level per 10^6 cells at 50 uM after 4 hrs by LC-MS/MS analysis. The class given is ADME, cell-based. The method in brief:
as §1

For series [11], the target named is Human immunodeficiency virus type 1 reverse transcriptase (Human immunodeficiency virus 1) (UniProt Q72547). Nature of the series: Ratio Kpol to Kd for wild type HIV 1 reverse transcriptase. The essentials: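 Pre-steady-state single-turnover incorporation by purified WT HIV-1 RT (200 nM, final), pre-incubated with 20 nM T/P substrate, then mixed with nucleotide at varying concentrations plus metal ions. Reaction at 37 °C in 50 mM Tris-HCl pH 7.5, 50 mM KCl, 10 mM MgCl₂. Aliquots quenched in gel loading buffer at 1-60 min. 20mer→21mer conversion quantified on gel. k_obs from burst fit, k_pol and K_d from hyperbolic fit, efficiency taken as k_pol/K_d.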

Series [12] shares this target. Briefly: Selectivity ratio of Kpol to Kd for dATP to Kpol to Kd for compound at HIV1 reverse transcriptase.
Series [13] concerns the target Human immunodeficiency virus type 1 reverse transcriptase (Human immunodeficiency virus 1, UniProt Q72547). Briefly: Binding affinity to HIV1 reverse transcriptase assessed as L-3'-azido-NTP incorporation in nascent DNA.
Series [14] deals with PBMC. Briefly: Drug metabolism in human phytohemagglutininin-stimulated human PBMC assessed as 9-(3-azido-2,3-dideoxy-b-L-ribofuranosyl)-2-amino-6-chloropurine level per 10^6 cells at 50 uM after 4 hrs by LC-MS/MS analysis. The class given is ADME, cell-based. The essentials:
as §1

Series [15] deals with PBMC. Briefly: Drug metabolism in human phytohemagglutininin-stimulated human PBMC assessed as 9-(3-azido-2,3-dideoxy-b-L-ribofuranosyl)-2-amino-6-chloropurine diphosphate level per 10^6 cells at 50 uM after 4 hrs by LC-MS/MS analysis. It counts as ADME, cell-based. The essentials: as §1
Series [16] has as its system PBMC. Briefly: Drug metabolism in human phytohemagglutininin-stimulated human PBMC assessed as compound level per 10^6 cells at 50 uM after 4 hrs by LC-MS/MS analysis. The class given is ADME, cell-based.
The test system of series [17] is PBMC. Nature of the series: Drug metabolism in human phytohemagglutininin-stimulated human PBMC assessed as 9-(3-azido-2,3-dideoxy-b-L-ribofuranosyl)-2-amino-6-chloropurine triphosphate level per 10^6 cells at 50 uM after 4 hrs by LC-MS/MS analysis. The class given is ADME, cell-based. The method in brief:
as §1

Series [18] relates to PBMC. Nature of the series: Drug metabolism in human phytohemagglutininin-stimulated human PBMC assessed as 9-(3-azido-2,3-dideoxy-b-L-ribofuranosyl)-2-amino-6-chloropurine monophosphate level per 10^6 cells at 50 uM after 4 hrs by LC-MS/MS analysis. The class given is ADME, cell-based. The essentials: as §1
For series [19], the target named is Human immunodeficiency virus type 1 reverse transcriptase (Human immunodeficiency virus 1) (UniProt Q72547). Briefly: Selectivity ratio of Kpol to Kd for dCTP to Kpol to Kd for compound at HIV1 reverse transcriptase.
[20] abbreviates: Hepatitis B virus, HePAD38, 168 h.
[21] abbreviates: Human immunodeficiency virus 1, LAV1, 144 h.

SMILES strings stand for the structures.

Broadly, the EC50 is the midpoint of the concentration-response curve. In general, EC90 refers to the concentration needed for an effect of 90%. Broadly, the IC50 is the midpoint of a concentration-inhibition curve. Usually Kd stands for a measure of binding affinity in units of concentration.

Take `CCOC(=O)[C@H](C)NP(=O)(OC[C@@H]1O[C@H](n2cnc3c(N)ncnc32)C[C@H]1N=[N+]=[N-])Oc1ccccc1` (stereo not given in full): the values for the EC50 in [1] (setting [20]) and in series [2] (setting [21]) were > 100 µM and 1.4 µM, respectively. In series [2] (setting [21]), the 90% effect concentration (EC90) was 15.6 µM. In addition, the Activity in series [3] is 4200 fmol; in series [4] it was “Non-toxic”; in series [5], 1200 fmol; in series [6], 7500 fmol; in series [10] it was 7400 fmol. Besides, the IC50 in [7], in series [8] and in series [9] was > 100 µM in each case.

In the case of `[N-]=[N+]=N[C@@H]1C[C@@H](n2cnc3c(N)nc(N)nc32)O[C@H]1COP(=O)(O)OP(=O)(O)OP(=O)(O)O`, the Ratio in series [11] worked out at 0.062 µM⁻¹ min⁻¹. Moreover, the Selectivity ratio in [12] is 7340. Also, in series [13], the Kd is 2.3 µM.

On to `CCOC(=O)[C@H](C)NP(=O)(OC[C@@H]1O[C@H](n2cnc3c(Cl)ncnc32)C[C@H]1N=[N+]=[N-])Oc1ccccc1` (stereo not given in full), for which the EC50 in [1] (setting [20]) was > 100 µM; in [2] (setting [21]), 16.5 µM. Moreover, the EC90 in [2] (setting [21]) is 83.1 µM. Moreover, the Activity result in [4] is reported as “Non-toxic”. Moreover, the half-maximal inhibitory concentration (IC50) in [7] is > 100 µM; in [8] it was 5.8 µM; in series [9] it was 69.2 µM.

Turning to `CCOC(=O)[C@H](C)NP(=O)(OC[C@@H]1O[C@H](n2cnc3c(N)nc(N)nc32)C[C@H]1N=[N+]=[N-])Oc1ccccc1` (stereo not given in full), the figures for the EC50 in [1] (setting [20]) and in [2] (setting [21]) were > 100 µM and 15.8 µM, respectively. Besides, the concentration for an effect of 90% (EC90) in series [2] (setting [21]) is > 100 µM. In series [4], the Activity entry is listed as “Non-toxic”. For the same compound, the IC50 in series [7], in series [8] and in series [9] was > 100 µM each time.

For `CCOC(=O)[C@H](C)NP(=O)(OC[C@@H]1O[C@H](n2cnc3c(O)nc(N)nc32)C[C@H]1N=[N+]=[N-])Oc1ccccc1` (stereo not given in full), the concentration giving a half-maximal response (EC50) in [1] (setting [20]) and in [2] (setting [21]) was > 100 µM throughout. Also, in [2] (setting [21]), the EC90 is > 100 µM. Moreover, in series [4], the Activity result was “Non-toxic”. For the same compound, the IC50 in [7], in [8] and in series [9] was > 100 µM each time.

With `Cc1cn([C@H]2C[C@H](N=[N+]=[N-])[C@@H](CO)O2)c(=O)[nH]c1=O` (stereo in doubt; 27) [ZIDOVUDINE], the EC50 in series [1] and in series [2] was > 100 µM in each case. In addition, the concentration for an effect of 90% (EC90) in series [2] is > 100 µM. Also, the Activity result in [4] is given as “Non-toxic”.

Take `Cc1cn([C@H]2C[C@H](N=[N+]=[N-])[C@@H](CO[P@](=O)(O)O[P@](=O)(O)OP(=O)(O)O)O2)c(=O)[nH]c1=O` (single isomer, unassigned) [ZIDOVUDINE TRIPHOSPHATE]: in [13], the Kd turned out to be 55 µM.

For `Nc1ccn([C@H]2C[C@H](O)[C@@H](CO)O2)c(=O)n1` [DOXECITINE], the Ratio in series [11] was found to be 65 µM⁻¹ min⁻¹. Further, the dissociation constant Kd in [13] is 1.1 µM.

As to `CCOC(=O)[C@H](C)NP(=O)(OC[C@@H]1O[C@H](n2cnc3c(Cl)nc(N)nc32)C[C@H]1N=[N+]=[N-])Oc1ccccc1` (stereo not given in full), the values for the 50% effective concentration (EC50) in series [1] (setting [20]) and in series [2] (setting [21]) were > 100 µM and 16.5 µM, respectively. The EC90 in series [2] (setting [21]) turned out to be 55.9 µM. Moreover, the Activity in [14] was 49 fmol; in series [4], “Non-toxic”; in series [15], 190 fmol; in series [16], 12 fmol; in series [17], 10 fmol; in series [18], 430 fmol. Besides, the IC50 is > 100 µM in series [7], 23.1 µM in series [8] and 71 µM in series [9].

In the case of `Nc1ccn([C@@H]2CS[C@H](CO)O2)c(=O)n1` [LAMIVUDINE], in series [1] (setting [20]), the concentration for a half-maximal effect (EC50) was found to be 0.06 µM. In addition, the Activity entry in [4] is recorded as “Non-toxic”. The half-inhibitory concentration (IC50) in series [7], in series [8] and in series [9] was > 100 µM each time.

With `Cc1cn([C@H]2C[C@H](N=[N+]=[N-])[C@@H](CO)O2)c(=O)[nH]c1=O` (stereo in doubt) [ZIDOVUDINE], the half-maximal effective concentration (EC50) in series [1] was > 10 µM.

As for `Nc1ncnc2c1ncn2[C@H]1C[C@H](O)[C@@H](COP(=O)(O)OP(=O)(O)OP(=O)(O)O)O1`, in [11], the Ratio turned out to be 455 µM⁻¹ min⁻¹.

As to `CCOC(=O)[C@H](C)NP(=O)(OC[C@@H]1O[C@H](n2cc(C)c(=O)[nH]c2=O)C[C@H]1N=[N+]=[N-])Oc1ccccc1` (stereo not given in full), the EC50 in series [1] (setting [20]) and in [2] (setting [21]) was > 100 µM throughout. Also, the EC90 in series [2] (setting [21]) was > 100 µM. Moreover, the Activity entry in series [4] is given as “Non-toxic”. The 50% inhibitory concentration (IC50) in [7], in series [8] and in series [9] was > 100 µM each time.

On to `[N-]=[N+]=N[C@@H]1C[C@@H](n2cnc3c(O)nc(N)nc32)O[C@H]1COP(=O)(O)OP(=O)(O)OP(=O)(O)O`, for which the dissociation constant (Kd) in series [13] was 0.23 µM.

Take `Nc1ccn([C@@H]2CS[C@H](COP(=O)(O)OP(=O)(O)OP(=O)(O)O)O2)c(=O)n1` [LAMIVUDINE TRIPHOSPHATE]: the Ratio in series [11] stood at 5.46 µM⁻¹ min⁻¹. Moreover, in [13], the dissociation constant (Kd) was determined as 0.13 µM. Also, in series [19], the Selectivity ratio came out at 11.9.

Regarding `[N-]=[N+]=N[C@@H]1C[C@@H](n2cnc3c(N)ncnc32)O[C@H]1COP(=O)(O)OP(=O)(O)OP(=O)(O)O`, the Ratio in series [11] worked out at 0.023 µM⁻¹ min⁻¹. Also, the Selectivity ratio in series [12] is 19800. The dissociation constant (Kd) in series [13] was 15 µM.
